# CHT allo act = CHT positive allosteric modulators, primary screen, cell-based, membrane potential dye, choline EC20; High affinity choline transporter 1 (Homo sapiens), Q9GZV3; CHT-expressing cells; active compounds read high; LV-AA mutant CHT in HEK293 cells; B-score at 10 µM; 310,000 tested, 0.49% active;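 active = initial fluorescence not abnormally high and integrated response B-score, plate-corrected, over 3 SD above library mean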
# KCC2 mod = KCC2 cotransporter modulators, thallium flux, primary screen, cell-based, HEK293 KCC2, FluoZin-2 fluorescence, MLSMR; Solute carrier family 12 member 5 (Homo sapiens), Q9H2X9; KCC2 cells, thallium flux FluoZin-2 fluorescence; B-score of Tl+ flux slope (higher = more flux/activation; lower = inhibition) at 10 µM; 190,000 tested, 2.2% active; AID 1456, 2008;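 active = thallium flux slope and its plate-corrected score both differing from the plate sample mean at a set confidence after two filtering rounds, in either direction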;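 also: slope of fluorescence scaled to starting intensity during 10 to 20 s after thallium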
# Target sequence (Q9H2X9 whole entry, looked up): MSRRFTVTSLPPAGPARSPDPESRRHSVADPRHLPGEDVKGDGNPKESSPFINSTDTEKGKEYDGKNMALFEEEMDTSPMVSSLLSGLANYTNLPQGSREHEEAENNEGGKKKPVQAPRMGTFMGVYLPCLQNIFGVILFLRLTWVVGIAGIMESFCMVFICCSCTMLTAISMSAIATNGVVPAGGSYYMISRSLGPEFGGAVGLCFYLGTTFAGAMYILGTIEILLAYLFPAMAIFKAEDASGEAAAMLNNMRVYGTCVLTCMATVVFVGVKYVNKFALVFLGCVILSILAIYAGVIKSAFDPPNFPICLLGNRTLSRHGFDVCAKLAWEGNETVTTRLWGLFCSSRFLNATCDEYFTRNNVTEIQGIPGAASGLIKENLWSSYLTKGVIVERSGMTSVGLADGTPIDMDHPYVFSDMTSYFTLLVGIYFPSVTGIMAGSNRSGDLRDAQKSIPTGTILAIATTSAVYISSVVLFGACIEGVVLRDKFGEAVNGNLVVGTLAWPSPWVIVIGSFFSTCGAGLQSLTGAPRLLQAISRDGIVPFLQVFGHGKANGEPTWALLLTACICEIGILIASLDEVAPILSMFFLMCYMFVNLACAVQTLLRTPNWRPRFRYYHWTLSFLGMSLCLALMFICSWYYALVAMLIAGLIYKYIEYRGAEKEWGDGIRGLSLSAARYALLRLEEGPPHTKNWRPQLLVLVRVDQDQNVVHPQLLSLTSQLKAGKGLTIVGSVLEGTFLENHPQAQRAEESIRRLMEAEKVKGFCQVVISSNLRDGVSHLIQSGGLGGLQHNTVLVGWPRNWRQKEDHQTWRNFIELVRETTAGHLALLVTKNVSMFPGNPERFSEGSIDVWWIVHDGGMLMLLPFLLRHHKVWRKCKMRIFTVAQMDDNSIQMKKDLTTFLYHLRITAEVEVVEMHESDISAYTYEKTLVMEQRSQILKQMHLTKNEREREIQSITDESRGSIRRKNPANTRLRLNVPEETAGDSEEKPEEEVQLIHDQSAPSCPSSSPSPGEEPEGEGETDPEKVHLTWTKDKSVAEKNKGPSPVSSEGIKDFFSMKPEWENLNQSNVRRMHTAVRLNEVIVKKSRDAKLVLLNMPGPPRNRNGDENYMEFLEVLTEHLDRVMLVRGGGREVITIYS
# CHT block = inhibitors of human choline transporter CHT. High affinity choline transporter 1 (Homo sapiens), Q9GZV3. CHT-expressing cells, membrane potential dye, choline response; active compounds read low. B-score at 10 µM. 310,000 tested, 0.86% active;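 active = B-score over 3 SD under the library average, and starting fluorescence ratio not unusually high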;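 also: choline stimulus applied at its EC90 after an EC20 pre-addition; B-score computed on integrated fluorescence ratio after choline addition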
# Rad51 HR inh = human RAD51 strand exchange inhibitors, primary screen, biochemical, fluorescence; inhibition, % at 10 µM; 200,000 tested, 0.085% active; hRad51 DNA strand exchange, fluorescence dequenching;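 active = inhibition above 40% at the single screening dose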;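 also: 0% = DMSO control wells and 100% = blanks with heterologous ssDNA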
#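 Material: Human Rad51 nucleoprotein filaments preassembled on unlabelled ssDNA | Also added: Labelled 47-mer dsDNA for strand exchange | Dosing: Single dose, 10 µM final compound | Schedule: 30-min compound preincubation and 15-min exchange, both room temperature | Technique: Fluorescence dequenching at 485/520 nm | Measure: Percent inhibition relative to plate controls and blanks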
# KCC2 secondary = KCC2 modulators in sodium-free buffer, confirmation, cell-based, HEK293 KCC2, thallium flux, secondary assay; shares compounds with KCC2 mod; FluoZin2 fluorescence; active compounds read high; normalised thallium flux (F/F0 slope) at 10 µM; 3,700 tested, 15% active; AID 1713, 2009;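 active = thallium flux slope above the same plate's solvent-only control mean plus 3 SD; inconclusive = the two replicate wells disagree; inactive = no significant difference from solvent-only control wells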
# KCC2 bumet counter = thallium flux persisting under bumetanide in KCC2 cells, confirmation, counter-screen for KCC2 modulator project, cell-based, HEK293 KCC2, FluoZin2, secondary assay 3 | shares compounds with KCC2 mod | HEK293-KCC2 + bumetanide/ouabain; active compounds read high | normalized thallium flux at 10 µM | 3,700 tested, 49% active;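 active = thallium entry rate above the same plate's blocked-transporter control wells by more than 3 SD; inconclusive = the two repeat wells disagree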;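 also: raw slope of fluorescence over initial fluorescence between 10 and 20 s after thallium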
# KCC2 secondary2 = KCC2 modulators without ouabain present, confirmation, cell-based, HEK293 KCC2, thallium flux, FluoZin2, secondary assay 2. shares compounds with KCC2 mod. normalized thallium flux at 10 µM. AID 1715, 2009. thallium flux FluoZin2 fluorescence; actives lie on both sides; F/F0 rise rate, 10–20 s post-thallium. 3,700 tested, 23% active;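 active = thallium flux slope more than 3 SD above or below the plate's solvent-only control mean, mostly below; inconclusive = the two repeat wells disagreed; inactive = no significant shift from solvent-only controls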;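 also: raw slope with 0.1% DMSO as baseline and bumetanide as block control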
# HEK293 Tl flux = thallium flux modulation in parental HEK cells, confirmation, counter-screen for KCC2 modulator project, cell-based, counterscreen 1; shares compounds with KCC2 mod; HEK293 parental cells, thallium flux FluoZin2, ouabain; baseline-ratio fluorescence slope, 10–20 s after thallium; thallium flux rate (normalised fluorescence) at 10 µM; 3,700 tested, 46% active;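 active = thallium flux rate significantly above the same plate's solvent-only control wells, beyond their mean plus 3 SD; inconclusive = the two replicate wells gave conflicting results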
# KCC2 ouabain = KCC2 inhibitors and activators, ouabain retest, confirmation, HEK-KCC2 cells; shares compounds with KCC2 mod; HEK293-KCC2, thallium flux FluoZin2 fluorescence; bidirectional: low = inhibitor, high = activator; raw Tl+ flux slope (below DMSO = inhibition, above = activation) at 10 µM; 3,700 tested, 48% active;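 active = thallium flux slope beyond 3 SD from same-plate DMSO control mean in most replicates, usually higher, sometimes lower; inconclusive = repeat tests gave conflicting results; inactive = no significant difference from controls in most replicates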;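 also: slope of initial-normalized fluorescence between seconds 10 and 20 after thallium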
# HEK counter2 = native HEK Tl+ uptake effects, second counter-screen – HEK cells, counterscreen 2, counter-screen for KCC2 modulator project, confirmation | shares compounds with KCC2 mod | thallium flux slope at 10 µM | 3,700 tested, 33% active | HEK293 parental, thallium flux FluoZin-2 fluorescence slope;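 active = thallium flux slope above the same plate's solvent-control mean plus 3 SD in both duplicate wells; inconclusive = duplicate wells that disagreed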;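 also: run without ouabain in cells lacking the KCC2 cotransporter; slope of fluorescence scaled to its starting value between 10 and 20 s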
# * hit, by the source's call; i = inactive; ? = inconclusive; nt = no result shown. Rows were chosen to be rich in hits. Some 2.6% of all compounds tested hit in one or more screens of this group.
SMILES,CHT allo act,KCC2 mod,CHT block,Rad51 HR inh,KCC2 secondary,KCC2 bumet counter,KCC2 secondary2,HEK293 Tl flux,KCC2 ouabain,HEK counter2
CCNC(=S)N=Nc1c(O)[nH]c2ccc(C(C)C)cc12,i,10.3*,i,16.6,?,0.0209*,0.0338,0.0222*,0.026*,0.0161*
CC(=O)c1c(C)nc(-c2ccc(Cl)cc2)nc1N=CN(C)C,i,nt,i,3.3,0.00535,0.00427,0.0326,0.00795,0.0192,0.0111
O=C(Nc1ccccc1)c1cccc(=O)o1,i,-0.0241,i,16.6,nt,nt,nt,nt,nt,nt
CCN(CC)CCCNC(=O)CCC(=O)Nc1ccc2nc(N3CCC(C)CC3)cc(C)c2c1,i,0.717,i,1.3,nt,nt,nt,nt,nt,nt
Cc1ccc(-c2n[nH]c(Cc3ccccc3)n2)cc1,i,nt,i,nt,nt,nt,nt,nt,nt,nt
Fc1ccccc1CSc1nncn1NC/C=C/c1ccccc1,i,-4.77*,i,6.1,0.00727,0.0086*,?,0.00752,0.017,0.0112
CC1CCCN(C(=O)COC(=O)c2cccc(NS(=O)(=O)c3ccccc3)c2)C1 (stereo not drawn),i,nt,i,nt,nt,nt,nt,nt,nt,nt
CCC(CC)c1nnc(NC(=O)CCNC(=O)c2ccccc2Cl)s1,i,-0.731,i,4.4,nt,nt,nt,nt,nt,nt
CNc1c([N+](=O)[O-])cnn1-c1ccc(C)cc1,i,-0.279,i,-1.5,nt,nt,nt,nt,nt,nt
C=CCN(C(=O)CCC(=O)Nc1cc(C)on1)C(C(=O)NC(C)(C)CC)c1cccc(OC)c1OC (stereo not drawn),i,nt,i,nt,nt,nt,nt,nt,nt,nt
CC(NC(=O)Cc1cccs1)c1ccc2c(c1)OCO2 (stereo not drawn),i,1.69*,i,-8.4,0.00905,0.00675,0.0323,0.00434,0.021,0.0112
O=C(N/N=C/c1ccco1)c1cc([N+](=O)[O-])cc([N+](=O)[O-])c1,i,4.98,i,9.2,nt,nt,nt,nt,nt,nt
C=C(C)CCC(C)N1CCC(n2nccc2NC(=O)CCOc2ccccc2)CC1 (stereo not drawn),i,nt,i,nt,nt,nt,nt,nt,nt,nt
Cc1nn(-c2ccccc2)c2nc(C(Cl)(Cl)Cl)[nH]c(=O)c12,i,90.8*,i,24.0,0.00641,0.0714*,?,0.0635*,0.0654*,0.0504*
Cc1ccccc1Cn1c(O)c(N=NC(=S)Nc2ccccc2F)c2ccccc21,i,9.56*,i,3.7,?,0.0254*,0.036,?,?,?
Cc1sc2ncnc(SCC(=O)NC(C)(C)C)c2c1C,i,0.419,i,-16.6,nt,nt,nt,nt,nt,nt
O=C(Nc1nc2ccsc2c(=O)s1)c1ccc(F)cc1,i,3.76*,i,0.5,0.01,?,0.0324,0.0111*,0.0207,0.0117
COc1cc2c(cc1OC)[C@H](C)N(C(=O)COc1ccccc1)CC2,i,nt,i,nt,nt,nt,nt,nt,nt,nt
CCCc1cc(=O)oc2cc(C)cc(OCC(=O)NCCCN3CCOCC3)c12,i,nt,i,nt,nt,nt,nt,nt,nt,nt
CSc1ccc(/C=C(\C(=O)O)c2ccc(S(=O)(=O)N3CCCCC3)s2)cc1,i,-4.86,i,-2.5,nt,nt,nt,nt,nt,nt
CC(C)COc1ccc(C(=O)Nc2ncn[nH]2)cc1,i,nt,i,nt,nt,nt,nt,nt,nt,nt
CC(=O)Nc1ccc(S(=O)(=O)N2c3ccccc3NC(=O)CC2C)c(Cl)c1 (stereo not drawn),i,0.587,i,22.6,nt,nt,nt,nt,nt,nt
CCOC(=O)Cc1csc(NC(=S)NC(=O)c2ccc([N+](=O)[O-])cc2)n1,i,9.84*,i,3.9,0.0162*,0.0357*,0.0329,0.0253*,0.0414*,0.012
Oc1c(N=NC(=S)Nc2ccccc2F)c2ccccc2n1Cc1ccc(Cl)cc1,i,2.34,i,-9.0,nt,nt,nt,nt,nt,nt
O=c1c(C=NCCCO)c(-c2ccccc2)[nH]n1-c1nc2ccccc2s1,i,-0.906,i,0.4,nt,nt,nt,nt,nt,nt
SMILES,CHT allo act,KCC2 mod,CHT block,Rad51 HR inh,KCC2 secondary,KCC2 bumet counter,KCC2 secondary2,HEK293 Tl flux,KCC2 ouabain,HEK counter2
CCCC1(c2ccccc2)NC(=O)NC1=O (stereo not drawn),i,nt,i,nt,nt,nt,nt,nt,nt,nt
Cc1ccc2c(Cl)cc(Cl)c(OCC(=O)NC(C)(C)C)c2n1,i,6.88*,i,8.0,0.0103,0.0309*,0.0304,0.0175*,0.0322*,?
O=C(O)/C(=C\c1ccc(Cl)c([N+](=O)[O-])c1)c1ccc(S(=O)(=O)N2CCCCC2)s1,i,-7.77*,i,nt,0.00873,0.00626,0.0299,0.00716,0.0111*,0.0115
Cc1ccc(CNC(=O)c2cc3c(=O)n(C)c4ccccc4c3n2C)o1,i,-4.33*,i,0.2,0.0103,0.00675,0.0279,0.00763,0.0218*,?
Cc1ccc(CNC(=O)c2ccc(COc3ccccc3)cc2)cc1,i,0.392,i,-4.0,nt,nt,nt,nt,nt,nt
CC(C)/C=C1\CC/C(=C\c2cccnc2)C1=O,i,-4.12*,i,10.3,0.00903,0.00536,0.033,0.00402,0.0183,0.0106
Cn1c(SCC(=O)Nc2nc3c(s2)CCCC3)nnc1-c1ccccc1,i,-4.83*,i,-5.9,0.00741,0.0054,0.0231*,0.00816,0.0176*,0.0117
COc1ccc(CCNc2oc(COc3ccccc3F)nc2C#N)cc1,i,nt,i,0.4,0.00775,0.00341*,0.0338,0.00534*,0.0173*,0.00984
CCOC(=O)/C(=C\Nc1ccc(OC(F)(F)F)cc1)Sc1ncc(C(F)(F)F)cc1Cl,i,nt,i,-4.5,nt,nt,nt,nt,nt,nt
O=C(N/N=C/c1ccc(Br)s1)c1cccs1,i,112*,i,nt,0.014*,0.086*,0.0338,0.0405*,0.0491*,0.0336*
O=C(NC(=S)Nc1nc(-c2ccccc2)cs1)c1cccs1,i,4.34,i,-0.2,nt,nt,nt,nt,nt,nt
CCn1cc(CN(C)C(=O)CSc2nc(-c3ccco3)cc(C(F)(F)F)n2)c(C)n1,i,-0.266,i,-3.9,nt,nt,nt,nt,nt,nt
O=C(/C=C/c1ccccc1)NC(=O)c1ccccc1O,i,0.243,i,6.3,nt,nt,nt,nt,nt,nt

# Screening data: PubChem, several laboratories
